# According to ChEMBL document CHEMBL3272287, “Synthesis and biological activity of new 2-substituted analogs of fluphenazine” (1976):
# Experiments:
# Assay type in all cases: functional
# Rattus norvegicus [1] = assay: Cataleptogenic potency in im dosed albino rat assessed as reversal of imposed position administered 4 doses at quarter log intervals measured 60 to 180 mins post dose relative to fluphenazine
# In short: (§1)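 Male albino rats (about 180 g average), groups of six, each given a single intramuscular injection into the gastrocnemius, about 0.1 ml/kg. Saline-injected controls. One observer scored forepaw-elevation catalepsy. CD50 was the dose giving 50% of the maximum catalepsy score (9 of 18 points), estimated by probit analysis. Doses were expressed as free base. Relative potency was calculated against fluphenazine as 1.0.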
# Mus musculus [2] = assay: Cataleptogenic potency in iv dosed albino mouse assessed as reversal of imposed position administered 4 doses at quarter log intervals measured 60 to 180 mins post dose relative to fluphenazine
# In short: (§2)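 Male albino mice (20–25 g), six per dose, given intravenous aqueous solutions (PEG 200 for one analog). Distilled water served as the negative control. About four doses were spaced at quarter-log intervals, chosen from a preliminary gross observation screen. At 60, 120 and 180 min, mice were placed with forepaws elevated 5 cm and each forepaw was scored, maximum 3. Three observers scored the mice. CD50 came from probit analysis, with doses as free base. Relative potency was calculated against fluphenazine as 1.0.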
# Rattus norvegicus [3] = assay: Cataleptogenic potency in im dosed albino rat assessed as reversal of imposed position administered 4 doses at quarter log intervals measured 60 to 180 mins post dose; in short: as §1
# Mus musculus [4] = assay: Cataleptogenic potency in iv dosed albino mouse assessed as reversal of imposed position administered 4 doses at quarter log intervals measured 60 to 180 mins post dose; in short: as §2
SMILES,Ratio (Rattus norvegicus [1]),Ratio (Mus musculus [2]),ED50 (Rattus norvegicus [3]) [µmol/kg],ED50 (Mus musculus [4]) [µmol/kg]
N#Cc1ccc2c(c1)N(CCCN1CCN(CCO)CC1)c1ccccc1S2,0.65,0.7,0.61,0.41
OCCN1CCN(CCCN2c3ccccc3Sc3ccc(C(F)(F)F)cc32)CC1 [FLUPHENAZINE],,,0.39,0.29
N#CC(C#N)=Cc1ccc2c(c1)N(CCCN1CCN(CCO)CC1)c1ccccc1S2,,0.078,,28
O=[N+]([O-])c1ccc2c(c1)N(CCCN1CCN(CCO)CC1)c1ccccc1S2,3.2,0.92,0.17,2.2
O=[N+]([O-])/C=C/c1ccc2c(c1)N(CCCN1CCN(CCO)CC1)c1ccccc1S2,,<0.011,,> 57
